# Assay results: ChEMBL document CHEMBL1135739, “Radiolabeled amino acids for tumor imaging with PET: radiosynthesis and biological evaluation of 2-amino-3-[18F]fluoro-2-methylpropanoic acid and 3-[18F]fluoro-2-methyl-2-(methylamino)propanoic acid” (J Med Chem, 2002)
# Columns and labels:
# [1] = organism: Rattus norvegicus; assay: Radioactivity distribution in muscle of tumor-bearing fischer rat after injection of [18F]fluoro-2-methylpropanoic acid after 120 min; assay type: ADME, organism-based, Muscle tissue; conditions: in vivo, 2 h
# How it was run: (§1)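 Male Fischer 344 rats carried intracranial 9L gliosarcoma, stereotactically implanted (4×10^4 cells) and used 17–19 days later. Awake, restrained animals received about 35 μCi tracer in 0.3 mL sterile water via the tail vein and were killed at 5, 60 or 120 min (n = 4–5). Tissues were weighed, gamma-counted, decay-corrected and reported as %ID/g ± standard error.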
# [2] = organism: Rattus norvegicus; assay: Radioactivity distribution in testis of normal fischer rat after injection of [18F]fluoro-2-methylpropanoic acid after 30 min.; assay type: ADME, organism-based; conditions: in vivo, 0.5 h
# How it was run: (§2)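 Male Fischer 344 rats (200–250 g), fed ad libitum, under intramuscular ketamine:xylazine anesthesia, got ~85 μCi radiotracer in 0.3 mL sterile water by tail-vein catheter. Groups of four were killed at 5, 30, 60 or 120 min. Dissected tissues were weighed and gamma-counted with dose standards. Counts were decay-corrected and given as %ID/g, mean ± standard error. Tissues were compared by one-way ANOVA.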
# [3] = organism: Rattus norvegicus; assay: Radioactivity distribution in liver of normal fischer rat after injection of [18F]fluoro-2-methylpropanoic acid after 30 min.; assay type: ADME, organism-based; conditions: in vivo, 0.5 h
# How it was run: (§3)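 Male Fischer 344 rats (200–250 g), fed ad libitum, anesthetized with intramuscular ketamine:xylazine (1:1, 0.1 mL/100 g). About 85 μCi tracer in 0.3 mL sterile water was given by tail-vein catheter. Groups of four were killed at 5, 30, 60 or 120 min. Tissues were weighed and gamma-counted against dose standards, decay-corrected, and expressed as %ID/g (mean ± standard error).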
# [4] = organism: Rattus norvegicus; assay: Radioactivity distribution in heart of normal fischer rat after injection of [18F]fluoro-2-methylpropanoic acid after 5 min.; assay type: ADME, organism-based; conditions: in vivo
# How it was run: (§4)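 Normal male Fischer 344 rats (200–250 g), anesthetized with i.m. ketamine:xylazine (1:1), got ~85 μCi of tracer in 0.3 mL sterile water i.v. via tail-vein catheter. Groups of four were killed at 5, 30, 60 or 120 min. Tissues were weighed and gamma-counted against dose standards, and counts were decay-corrected to %ID/g. Results are mean ± standard error (n = 4), compared by one-way ANOVA.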
# [5] = organism: Rattus norvegicus; assay: Radioactivity distribution in pancreas of tumor-bearing fischer rat after injection of [18F]fluoro-2-methylpropanoic acid after 120 min; assay type: ADME, organism-based; conditions: in vivo, 2 h; how it was run: as §1
# [6] = organism: Rattus norvegicus; assay: Radioactivity distribution in testis of normal fischer rat after injection of [18F]fluoro-2-methylpropanoic acid after 60 min.; assay type: ADME, organism-based; conditions: in vivo, 1 h; how it was run: as §2
# [7] = organism: Rattus norvegicus; assay: Radioactivity distribution in tumor of tumor-bearing fischer rat after injection of [18F]fluoro-2-methylpropanoic acid after 5 min; assay type: ADME, organism-based; conditions: in vivo
# How it was run: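 Male Fischer rats had 4×10^4 9L gliosarcoma cells implanted stereotactically into the brain, 3 mm right of midline, 1 mm anterior to bregma, 5 mm deep. They were used 17–19 days later. Awake, restrained rats got ~35 μCi in 0.3 mL sterile water by tail vein and were killed at 5, 60 or 120 min. Tissues, tumor and contralateral brain were gamma-counted, decay-corrected, as %ID/g, mean ± SE, n = 4–5.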
# [8] = organism: Rattus norvegicus; assay: Radioactivity distribution in lung of tumor-bearing fischer rat after injection of [18F]-fluoro-2-methylpropanoic acid after 5 min; assay type: ADME, organism-based; conditions: in vivo; how it was run: as §1
# [9] = organism: Rattus norvegicus; assay: Radioactivity distribution in brain of normal fischer rat after injection of [18F]fluoro-2-methylpropanoic acid after 60 min.; assay type: ADME, organism-based; conditions: in vivo, 1 h; how it was run: as §4
# [10] = organism: Rattus norvegicus; assay: Radioactivity distribution in spleen of normal fischer rat after injection of [18F]fluoro-2-methylpropanoic acid after 120 min.; assay type: ADME, organism-based; conditions: in vivo, 2 h; how it was run: as §2
# [11] = organism: Rattus norvegicus; assay: Radioactivity distribution in pancreas of normal fischer rat after injection of [18F]fluoro-2-methylpropanoic acid after 120 min.; assay type: ADME, organism-based; conditions: in vivo, 2 h; how it was run: as §3
# [12] = organism: Rattus norvegicus; assay: Radioactivity distribution in lung of tumor-bearing fischer rat after injection of [18F]fluoro-2-methylpropanoic acid after 60 min; assay type: ADME, organism-based; conditions: in vivo, 1 h; how it was run: as §1
smiles,measurement,setting,value
CC(N)(C[18F])C(=O)O.Cl (configuration not stated),ID/g,[1],0.21%
same,ID/g,[2],0.1%
same,ID/g,[3],0.56%
same,ID/g,[4],0.29%
same,ID/g,[5],1.42%
same,ID/g,[6],0.12%
same,ID/g,[7],0.91%
same,ID/g,[8],0.84%
same,ID/g,[9],0.06%
same,ID/g,[10],0.33%
same,ID/g,[11],2.48%
same,ID/g,[12],0.38%
